# Experimental data from ChEMBL document CHEMBL1275591, “Cellular pharmacodynamics of the novel biaryloxazolidinone radezolid: studies with infected phagocytic and nonphagocytic cells, using Staphylococcus aureus, Staphylococcus epidermidis, Listeria monocytogenes, and Legionella pneumophila” (Antimicrob Agents Chemother, 2010).
# Legend:
# Staphylococcus aureus [1] = assay: Bacteriostatic activity against linezolid-susceptible Staphylococcus aureus SA238 infected in rat fibroblast cells after 24 hrs; format: functional
# Summary of the method: (§1)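 Adherent nonphagocytic cells were infected at 5 × 10^7 to 1 × 10^8 bacteria/ml with 2 h phagocytosis. Cells used: Calu-3 bronchial epithelium grown in uncoated flasks, neonatal foreskin keratinocytes on collagen-coated wells, primary human osteoblasts, and primary rat embryo fibroblasts. Antibiotic was then given over a concentration range for 24 h. Cs came from a sigmoidal fit of CFU change.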
# THP-1 = assay: Ratio of drug level for cellular to extracellular region of Staphylococcus aureus infected human THP-1 cells at 4 mg/liter after 2 hrs; format: ADME, cell-based; settings: thp-1, 2 h
# Summary of the method: (§2)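 Cells were exposed to [14C]radezolid for 2 or 24 h. Cell-associated drug in lysates was measured by liquid scintillation counting (detection limit 0.003 mg/liter; linear 0.01–0.78 mg/liter). Content was normalised to cell protein (Lowry). It was converted to apparent cellular concentration at 5 μl per mg protein and expressed relative to the extracellular concentration.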
# Staphylococcus aureus [2] = assay: Antimicrobial activity against linezolid-susceptible Staphylococcus aureus SA238 infected in Calu-3 cells assessed as log reduction in bacterial count after 24 hrs; format: functional
# Summary of the method: (§3)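 S. aureus was internalized by adherent nonphagocytic cells: Calu-3, HUVEC, keratinocytes on collagen-coated wells, osteoblasts, or rat embryo fibroblasts. Inoculum was 5 × 10^7 to 1 × 10^8 bacteria/ml with 2 h phagocytosis (HUVEC: 2 × 10^6/ml, 1 h). Cells were then exposed to graded drug concentrations for 24 h. CFU change versus the original inoculum was fitted sigmoidally for Emax and Cs.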
# Listeria monocytogenes = assay: Antimicrobial activity against Listeria monocytogenes EGD after 24 hrs; format: functional
# Staphylococcus aureus [3] = assay: Antimicrobial activity against community acquired methicillin-resistant Staphylococcus aureus NRS192 after 24 hrs; format: functional; settings: NRS192, 24 h
# [4] = Ratio of drug level for cellular to extracellular region of Staphylococcus aureus infected rat fibroblast at 4 mg/liter after 2 hrs; format: ADME, cell-based; summary of the method: as §2
# Staphylococcus aureus [5] = assay: Bacteriostatic activity against linezolid-susceptible Staphylococcus aureus SA238 infected in human osteoblasts cells after 24 hrs; format: functional; summary of the method: as §1
# Staphylococcus aureus [6] = assay: Bacteriostatic activity against linezolid-resistant Staphylococcus aureus SA040L infected in THP1 cells after 24 hrs; format: functional, THP-1
# Summary of the method: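 Human THP-1 myelomonocytic (macrophage-like) cells infected with S. aureus, then exposed 24 h to a range of antibiotic concentrations. CFU change was measured against the initial inoculum. A sigmoidal dose-response curve was fitted to give Emin, Emax and EC50, and the apparent static concentration (Cs) was taken from the fit.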
# Staphylococcus aureus [7] = assay: Antimicrobial activity against linezolid-susceptible Staphylococcus aureus ATCC 25923 infected in THP1 cells after 24 hrs; format: functional, organism-based; settings: ATCC 25923, THP-1, 24 h
# Summary of the method: (§4)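 Bacteria were phagocytosed by human THP-1 macrophage-like cells, then exposed to a range of drug concentrations for a fixed time: 24 h for S. aureus, S. epidermidis and L. monocytogenes, 48 h for L. pneumophila. Change in CFU versus the initial inoculum was fitted with a sigmoidal curve to give Emin, Emax (relative maximal efficacy), EC50 and static concentration (Cs).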
# Staphylococcus aureus [8] = assay: Antimicrobial activity against linezolid-susceptible Staphylococcus aureus NRS18 infected in THP1 cells after 24 hrs; format: functional, organism-based; settings: NRS18, THP-1, 24 h; summary of the method: as §4
# Staphylococcus aureus [9] = assay: Antimicrobial activity against linezolid-resistant Staphylococcus aureus SA040L infected in THP1 cells after 24 hrs; format: functional, organism-based; settings: THP-1, 24 h; summary of the method: as §4
# Staphylococcus aureus [10] = assay: Antimicrobial activity against linezolid-susceptible Staphylococcus aureus SA238 infected in rat fibroblast cells assessed as log reduction in bacterial count after 24 hrs; format: functional; summary of the method: as §3
# Staphylococcus aureus [11] = assay: Antimicrobial activity against hospital acquired methicillin-resistant, vancomycin resistant Staphylococcus aureus VRS1 after 24 hrs; format: functional; settings: VRS1, 24 h
# Staphylococcus aureus [12] = assay: Antimicrobial activity against linezolid-susceptible Staphylococcus aureus ATCC 33591 infected in THP1 cells after 24 hrs; format: functional, organism-based; settings: ATCC 33591, THP-1, 24 h; summary of the method: as §4
# [13] = Ratio of drug level for cellular to extracellular region of Staphylococcus aureus infected human Calu3 cells at 4 mg/liter after 24 hrs; format: ADME, cell-based; settings: calu-3, 24 h; summary of the method: as §2
# [14] = test system: Staphylococcus epidermidis; assay: Antimicrobial activity against Staphylococcus epidermidis SA362 after 24 hrs; format: functional; settings: SA362, 24 h
# Legionella pneumophila = assay: Antimicrobial activity against Legionella pneumophila ATCC 33153 infected in THP1 cells after 48hrs; format: functional, organism-based; settings: ATCC 33153, THP-1, 48 h; summary of the method: as §4
# Staphylococcus aureus [15] = assay: Antimicrobial activity against linezolid-resistant Staphylococcus aureus SA238L infected in human epidermal keratinocytes cells assessed as log reduction in bacterial count after 24 hrs; format: functional; summary of the method: as §3
smiles,measurement,setting,value
CC(=O)NC[C@H]1CN(c2ccc(-c3ccc(CNCc4cnn[nH]4)cc3)c(F)c2)C(=O)O1 [RADEZOLID],Activity,Staphylococcus aureus [1],0.6 mg/L
same,Ratio,THP-1,9.3
same,log10cfu,Staphylococcus aureus [2],0.6
same,MIC,Listeria monocytogenes,0.03 µg/mL
same,MIC,Staphylococcus aureus [3],0.5 µg/mL
same,Ratio,[4],14.4
same,Activity,Staphylococcus aureus [5],0.6 mg/L
same,Activity,Staphylococcus aureus [6],0.56 mg/L
same,EC50,Staphylococcus aureus [7],0.24 µg/mL
same,EC50,Staphylococcus aureus [8],0.09 µg/mL
same,EC50,Staphylococcus aureus [9],0.14 µg/mL
same,log10cfu,Staphylococcus aureus [10],0.6
same,MIC,Staphylococcus aureus [11],0.5 µg/mL
same,EC50,Staphylococcus aureus [12],0.12 µg/mL
same,Ratio,[13],8.3
same,MIC,[14],0.25 µg/mL
same,EC50,Legionella pneumophila,0.47 µg/mL
same,log10cfu,Staphylococcus aureus [15],0.6
